ChEMBL document CHEMBL1125911, “Synthesis and biological activity of new HMG-CoA reductase inhibitors. 3. Lactones of 6-phenoxy-3,5-dihydroxyhexanoic acids” (J Med Chem, 1991)

Tests used:
Rattus norvegicus [1] = species: Rattus norvegicus; test: In vitro inhibition of microsomal lipid peroxidation; assay type: functional
Procedure, shortened: (§1)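 Rat liver microsomes in 50 mM Tris-HCl pH 7.4 with 100 mM KCl and 6.0 mM MgCl2, final protein 0.4 mg/mL. Peroxidation was started with ADP (2 mM)/FeCl3 (10 μM) plus an NADPH-regenerating system. Incubation 30 min at 37 °C with shaking. Thiobarbituric acid reactive substances were read at 535 nm.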

Rattus norvegicus [2] = species: Rattus norvegicus; test: In vitro inhibition of microsomal lipid peroxidation at 10e-5 M conc.; assay type: functional; procedure, shortened: as §1
Rattus norvegicus [3] = species: Rattus norvegicus; test: Compound was tested for inhibition of microsomal lipid peroxidation and the potency relative to terbufucine was determined; assay type: functional; procedure, shortened: as §1
[4] = target: T1, 3-hydroxy-3-methylglutaryl-coenzyme A reductase (Homo sapiens, UniProt P04035); test: Inhibition of the incorporation of sodium [14C]acetate into cholesterol in HEP G2 cells.; assay type: functional, cell-based, HepG2
T1 sequence (P04035 whole entry): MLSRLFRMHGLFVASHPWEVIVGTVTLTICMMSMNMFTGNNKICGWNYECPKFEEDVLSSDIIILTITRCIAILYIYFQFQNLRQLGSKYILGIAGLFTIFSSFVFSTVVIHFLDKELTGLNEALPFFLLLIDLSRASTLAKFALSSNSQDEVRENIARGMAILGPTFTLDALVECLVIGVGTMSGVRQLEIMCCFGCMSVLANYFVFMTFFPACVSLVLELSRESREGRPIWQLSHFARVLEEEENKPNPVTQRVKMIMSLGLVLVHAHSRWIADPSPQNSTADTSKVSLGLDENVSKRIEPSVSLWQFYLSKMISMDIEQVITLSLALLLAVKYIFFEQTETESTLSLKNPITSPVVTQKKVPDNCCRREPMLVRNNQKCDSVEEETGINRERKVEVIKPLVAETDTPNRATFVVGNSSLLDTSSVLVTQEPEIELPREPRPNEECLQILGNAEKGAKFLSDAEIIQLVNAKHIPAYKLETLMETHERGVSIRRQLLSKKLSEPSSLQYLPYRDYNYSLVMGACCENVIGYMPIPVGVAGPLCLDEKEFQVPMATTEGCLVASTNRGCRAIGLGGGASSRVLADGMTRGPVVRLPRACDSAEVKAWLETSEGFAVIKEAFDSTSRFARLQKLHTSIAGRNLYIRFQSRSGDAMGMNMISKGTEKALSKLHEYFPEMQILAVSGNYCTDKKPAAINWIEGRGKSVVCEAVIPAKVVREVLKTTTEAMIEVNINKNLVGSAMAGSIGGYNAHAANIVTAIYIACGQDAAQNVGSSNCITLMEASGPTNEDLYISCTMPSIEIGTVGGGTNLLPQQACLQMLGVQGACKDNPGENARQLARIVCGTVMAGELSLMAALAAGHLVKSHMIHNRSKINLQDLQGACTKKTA

[5] = target: T2, 3-hydroxy-3-methylglutaryl-coenzyme A reductase (Homo sapiens) (UniProt P04035); test: (§2) Inhibition of HMG-CoA reductase compared to mevinolin.; assay type: functional
T2 sequence (whole entry): T1 sequence (P04035 whole entry)
Procedure, shortened: (§3)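 Solubilized, partially purified rat liver HMG-CoA reductase. IC50 from four or five inhibitor concentrations. Relative potency compared IC50 with mevinolin (set to 100), corrected for molecular weight.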

Oryctolagus cuniculus [6] = test: Tested in vivo for hypocholesterolemic activity by measuring its ability to decrease serum total cholesterol, after oral administration of 10 mg/kg body wt. per day in normolipidemic NZW rabbits; assay type: functional
Procedure, shortened: (§4)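 NZW rabbits (n = 5 or 6) dosed orally daily for 10 days. Serum total cholesterol reported as % change versus control. For 20 mg/kg, that dose was given on days 11-20 after 10 mg/kg, with the value read on day 20. Error given as SEM.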

Rattus norvegicus [7] = test: In vivo inhibition of hepatic cholesterol de novo synthesis in rat after oral administration of 5 mg/kg dose; assay type: functional
Rattus norvegicus [8] = species: Rattus norvegicus; test: Potency relative to mevinolin was determined with respect to IC50. […]; assay type: functional
Rattus norvegicus [9] = test: Compound was tested for effect on body weight after oral administration of 100 mg/kg in male rats.; assay type: functional
Procedure, shortened: (§5)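 Male HOE:WISKf (SPF 71) rats, initial body weight over 180 g, n = 10 per group, dosed once daily in the morning by gavage in polyethylene glycol 400 for 7 days; controls received vehicle. Fasted after last dose, bled retroorbitally 24 h later under mild ether. Liver and body weight recorded. Pooled group serum was ultracentrifuged into VLDL (<1.006), LDL (1.006-1.04) and HDL (1.04-1.21). Values are % change versus control.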

Rattus norvegicus [10] = test: Compound was tested for effect on liver weight after oral administration of 100 mg/kg in male rats.; assay type: functional; procedure, shortened: as §5
Rattus norvegicus [11] = test: Compound was tested for effect on serum HDL after oral administration of 100 mg/kg in male rats; assay type: functional; procedure, shortened: as §5
Rattus norvegicus [12] = test: Compound was tested for effect on serum LDL after oral administration of 100 mg/kg in male rats; assay type: functional; procedure, shortened: as §5
Rattus norvegicus [13] = test: Compound was tested for effect on serum VLDL after oral administration of 100 mg/kg in male rats; assay type: functional; procedure, shortened: as §5
[14] = target: T3, 3-hydroxy-3-methylglutaryl-coenzyme A reductase (Rattus norvegicus, UniProt P51639); test: In vitro inhibition of HMG-CoA reductase in solubilized rat liver.
T3 sequence (P51639 whole entry): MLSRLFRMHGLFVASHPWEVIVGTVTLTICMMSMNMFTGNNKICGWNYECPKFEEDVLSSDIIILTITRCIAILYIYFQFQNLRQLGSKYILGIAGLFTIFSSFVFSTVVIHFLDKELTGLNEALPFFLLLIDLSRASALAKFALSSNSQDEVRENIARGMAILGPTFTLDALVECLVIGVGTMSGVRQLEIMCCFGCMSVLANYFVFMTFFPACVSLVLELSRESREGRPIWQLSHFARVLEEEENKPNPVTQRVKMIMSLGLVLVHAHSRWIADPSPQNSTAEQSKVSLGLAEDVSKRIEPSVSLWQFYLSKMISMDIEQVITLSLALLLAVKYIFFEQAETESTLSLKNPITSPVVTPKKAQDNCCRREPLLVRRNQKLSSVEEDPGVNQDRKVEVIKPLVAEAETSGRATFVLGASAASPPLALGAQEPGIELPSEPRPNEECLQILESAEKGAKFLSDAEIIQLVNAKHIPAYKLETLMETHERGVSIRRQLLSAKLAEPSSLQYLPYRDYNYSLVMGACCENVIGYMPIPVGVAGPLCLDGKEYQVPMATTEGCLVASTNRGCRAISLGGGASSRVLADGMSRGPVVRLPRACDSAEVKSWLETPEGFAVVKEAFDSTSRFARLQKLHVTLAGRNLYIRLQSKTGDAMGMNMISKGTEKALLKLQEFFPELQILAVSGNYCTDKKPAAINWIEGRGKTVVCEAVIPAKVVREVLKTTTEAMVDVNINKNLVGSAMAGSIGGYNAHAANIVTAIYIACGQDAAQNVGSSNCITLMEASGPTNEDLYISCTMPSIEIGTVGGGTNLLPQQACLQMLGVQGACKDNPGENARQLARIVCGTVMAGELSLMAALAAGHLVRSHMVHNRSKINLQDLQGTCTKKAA

[15] = target: T4, 3-hydroxy-3-methylglutaryl-coenzyme A reductase (Rattus norvegicus) (UniProt P51639); test: as §2; procedure, shortened: as §3
T4 sequence (whole entry): T3 sequence (P51639 whole entry)

Sus scrofa [16] = species: Sus scrofa; test: In vitro inhibition of Cu2+ catalyzed LDL oxidation; assay type: functional
Procedure, shortened: (§6)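 Porcine plasma LDL isolated by sequential ultracentrifugation (density 1.019-1.063 g/mL), dialysed against PBS pH 7.4, then diluted to 0.1 mg/mL protein. Preincubated 1 h at 37 °C under N2 with compound in ethanol. Oxidised with 5 μM Cu2+ for 2 h at 37 °C in air. Fluorescence read at ex 365/em 430 nm.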

Sus scrofa [17] = species: Sus scrofa; test: Compound was tested for inhibition of Cu2+ catalyzed LDL oxidation and the potency relative to terbufucine was determined; assay type: functional; procedure, shortened: as §6
Oryctolagus cuniculus [18] = test: Tested in vivo for hypocholesterolemic activity by measuring its ability to decrease serum total cholesterol, after oral administration of 50 mg/kg body wt. per day in normolipidemic NZW rabbits; assay type: functional; procedure, shortened: as §4
[19] = target: T3, 3-hydroxy-3-methylglutaryl-coenzyme A reductase; test: In vitro inhibition of solubilized HMG-CoA reductase in rat liver.
Rattus norvegicus [20] = test: Compound was tested for effect on body weight after oral administration of 30 mg/kg in male rats.; assay type: functional; procedure, shortened: as §5
Rattus norvegicus [21] = test: Compound was tested for effect on liver weight after oral administration of 30 mg/kg in male rats.; assay type: functional; procedure, shortened: as §5
Rattus norvegicus [22] = test: Compound was tested for effect on serum HDL after oral administration of 30 mg/kg in male rats; assay type: functional; procedure, shortened: as §5
Rattus norvegicus [23] = test: Compound was tested for effect on serum LDL after oral administration of 30 mg/kg in male rats; assay type: functional; procedure, shortened: as §5
Rattus norvegicus [24] = test: Compound was tested for effect on serum VLDL after oral administration of 30 mg/kg in male rats; assay type: functional; procedure, shortened: as §5

Compound `CC(=O)Oc1c(C(C)C)c(-c2ccc(F)cc2)c(O)c(C(C)C)c1C(C)C` has an IC50 (Rattus norvegicus [1]) of 4.8 µM, an inhibition (Rattus norvegicus [2]) of 83% and a Relative potency (Rattus norvegicus [3]) of 2.

`CC(C)c1cc(-c2ccc(F)cc2)c(OCC2C[C@@H](O)CC(=O)O2)c(C(C)C)c1` (stereo partly drawn) gave an IC50 [4] of 0.0018 µM, a Relative potency [5] of 250 and a Change (Oryctolagus cuniculus [6]) of -30%. For the same compound, the Cholesterol (Rattus norvegicus [7]) was 11.4% and the Relative potency (Rattus norvegicus [8]) was 103.

In the case of `CCOC(=O)C(C)(C)Oc1ccc(Cl)cc1` [CLOFIBRATE], the Change (Rattus norvegicus [9]) is reported as 8%, the Change (Rattus norvegicus [10]) is reported as 15% and the Change (Rattus norvegicus [11]) is reported as -29%. For the same compound, the Change (Rattus norvegicus [12]) was -19% and the Change (Rattus norvegicus [13]) was -40%.

`CC(C)c1c(O)c(C(C)C)c(C(C)C)c(OCC(O)C[C@@H](O)CC(=O)[O-])c1-c1ccc(F)cc1.[Na+]` (stereo partly drawn) was tested, and the IC50 [14] was 0.02 µM, the Relative potency [15] was 34 and the IC50 [4] was 0.0056 µM. For the same compound, the Relative potency [5] was 900, the IC50 (Sus scrofa [16]) was 1.1 µM and the Relative potency (Sus scrofa [17]) was 10. For the same compound, the inhibition (Rattus norvegicus [2]) was 27% and the Relative potency (Rattus norvegicus [3]) was under 0.1.

`Cc1cc(Cl)cc(CCCOc2ccc(Cl)cc2)c1OCC1C[C@@H](O)CC(=O)O1` (stereo partly drawn) gave a Change (Oryctolagus cuniculus [18]) of -2%, a Cholesterol (Rattus norvegicus [7]) of 25.2% and a Relative potency (Rattus norvegicus [8]) of 87.

Work on `CC(C)c1cc(Sc2ccc(F)cc2)cc(-c2ccc(F)cc2)c1O` yielded an IC50 (Sus scrofa [16]) of 1 µM, a Relative potency (Sus scrofa [17]) of 11 and an IC50 (Rattus norvegicus [1]) of 3 µM. For the same compound, the inhibition (Rattus norvegicus [2]) was 95% and the Relative potency (Rattus norvegicus [3]) was 3.

With `Cc1c(CCC(O)C[C@@H](O)CC(=O)O)c(-c2ccc(F)cc2)cn1-c1ccccc1` (stereo partly drawn) the IC50 [19] was 0.035 µM.

In the case of `CC(C)c1cc(SC(C)(C)Sc2cc(-c3ccc(F)cc3)c(OCC(O)C[C@@H](O)CC(=O)[O-])c(C(C)C)c2)cc(-c2ccc(F)cc2)c1[O-].[Na+].[Na+]` (stereo partly drawn), the IC50 [14] is reported as 0.03 µM, the Relative potency [15] is reported as 15 and the IC50 [4] is reported as over 1.7 µM. It also gave a Relative potency [5] of under 3, a Change (Rattus norvegicus [9]) of 5% and a Change (Rattus norvegicus [20]) of 5%. It also gave a Change (Rattus norvegicus [10]) of 1%, a Change (Rattus norvegicus [21]) of 3% and a Change (Rattus norvegicus [11]) of -3%. The Change (Rattus norvegicus [22]) was 13%, the Change (Rattus norvegicus [12]) was -16% and the Change (Rattus norvegicus [23]) was -26%. The Change (Rattus norvegicus [13]) was 13%, the Change (Rattus norvegicus [24]) was 12% and the IC50 (Rattus norvegicus [1]) was 2.7 µM. It also gave a Relative potency (Rattus norvegicus [3]) of 4.

`CC(C)(Sc1cc(C(C)(C)C)c(O)c(C(C)(C)C)c1)Sc1cc(C(C)(C)C)c(O)c(C(C)(C)C)c1` [PROBUCOL] was tested, and the IC50 (Sus scrofa [16]) was 0.5 µM, the Relative potency (Sus scrofa [17]) was 22 and the Change (Rattus norvegicus [20]) was 5%. It also gave a Change (Rattus norvegicus [21]) of 5%, a Change (Rattus norvegicus [22]) of -11% and a Change (Rattus norvegicus [23]) of -24%. For the same compound, the Change (Rattus norvegicus [24]) was 4%.
